In data set [1] the test system is Human immunodeficiency virus 1. As to the kind of experiment: Antiviral activity against wild-type HIV-1 3B infected in human MT4 cells assessed as inhibition of viral replication after 5 days by MTT assay. The note with it: Human immunodeficiency virus 1, 3B, MT4, 120 h. The format is functional, organism-based.
For the next data set, the system named is MT4. Put plainly: Cytotoxicity against human MT4 cells assessed as decrease in cell viability after 5 days by MTT assay. Format: cell-based. The settings on record: mt4, 120 h. In a few lines: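 Mock-infected MT-4 cells, exponentially growing, seeded with compound in culture medium without virus; run in parallel with the antiviral assay. Viability read spectrophotometrically by MTT reduction five days later.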
(In general: Tetrazolium dyes change colour on reduction, which living cells bring about.)

The subject of data set [2] is Human immunodeficiency virus 1. As to the kind of experiment: Antiviral activity against HIV-1 RES056 harboring reverse transcriptase K103N/Y181C double mutant infected in human MT4 cells assessed as inhibition of viral replication after 5 days by MTT assay. The note with it: Human immunodeficiency virus 1, RES056, MT4, 120 h. Format: functional, organism-based.
A short description of data set [3]: Selectivity index, ratio of CC50 for human MT4 cells to EC50 for wild-type HIV1 3B. The format is toxicity. The note with it: read-out: Ratio CC50/EC50. In a few lines:
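Wild-type HIV-1 IIIB at 100–300 CCID50 added to MT-4 cells with compound, with mock-infected wells in parallel. MTT viability was read at day 5. […] SI = CC50/EC50.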

Data set [4] can be described thus: Selectivity index, ratio of CC50 for human MT4 cells to EC50 for HIV-1 RES056 harboring reverse transcriptase K103N/Y181C double mutant infected in human MT4 cells. Format: toxicity, cell-based. The note with it: read-out: Ratio CC50/EC50. In a few lines:
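SI is CC₅₀ divided by EC₅₀, both by MTT after 5 days in MT-4 cells. CC₅₀ comes from mock-infected cultures run in parallel and is the concentration reducing their viability by 50%. EC₅₀ comes from cultures infected with the given mutant strain at 100–300 CCID₅₀.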

Broadly, the EC50 is the concentration needed to bring the measured effect to its halfway point. By CC50 is commonly meant the concentration giving 50% cytotoxicity.

Turning to `Cc1cc(C)c(Oc2cc(Nc3ccc(C#N)cc3)ncc2C(=O)NCc2cn(Cc3ccccc3[N+](=O)[O-])nn2)c(C)c1`, the concentration giving a half-maximal response (EC50) is 0.057 µM in data set [1] and above 212 µM in data set [2]. For the same compound, in the data set with MT4, the CC50 is above 212 µM.

With `Cc1cc(C)c(Oc2cc(Nc3ccc(C#N)cc3)ncc2C(=O)NCc2cn(Cc3ccccc3C)nn2)c(C)c1`, the EC50 in data set [1] was 0.077 µM; in data set [2], above 164 µM. The 50% cytotoxic concentration (CC50) with MT4 is at least 164 µM.

As for `CCOC(=O)Cn1cc(CNC(=O)c2cnc(Nc3ccc(C#N)cc3)cc2Oc2c(C)cc(C)cc2C)nn1`, the selectivity ratio in data set [3] was 15; in data set [4], below 1. Besides, the EC50 was 0.653 µM in data set [1] and above 9.53 µM in data set [2]. For the same compound, in the data set on MT4, the CC50 stood at 9.53 µM.

For `Cc1cccc(Cn2cc(CNC(=O)c3cnc(Nc4ccc(C#N)cc4)cc3Oc3c(C)cc(C)cc3C)nn2)c1`, the selectivity ratio in data set [3] is 1070; in data set [4], below 1. Also, the figures for the concentration giving a half-maximal response (EC50) in data set [1] and in data set [2] were 0.106 µM and above 114 µM, respectively. Further, the CC50 in the data set on MT4 was found to be 114 µM.

As for `Cc1cc(C)c(Oc2cc(Nc3ccc(C#N)cc3)ncc2C(=O)NCc2cn(Cc3cccc(F)c3)nn2)c(C)c1`, the EC50 in data set [1] was 0.079 µM; in data set [2] it was above 205 µM. For the same compound, in the data set on MT4, the CC50 was at least 205 µM.

As to `Cc1cc(C)c(Oc2cc(Nc3ccc(C#N)cc3)ncc2C(=O)NCc2cn(Cc3ccccc3C#N)nn2)c(C)c1`, the EC50 in data set [1] was 0.039 µM; in data set [2], above 220 µM. Also, the CC50 in the data set on MT4 was above 220 µM.

In the case of `Cc1cc(C)c(Oc2cc(Nc3ccc(C#N)cc3)ncc2C(=O)NCc2cn(Cc3cccc([N+](=O)[O-])c3)nn2)c(C)c1`, the figures for the EC50 in data set [1] and in data set [2] were 0.037 µM and above 156 µM, respectively. The CC50 in the data set with MT4 was at least 156 µM.

`Cc1cc(C)c(Oc2cc(Nc3ccc(C#N)cc3)ncc2C(=O)NCc2cn(Cc3ccc(Cl)cc3)nn2)c(C)c1`: the EC50 in data set [1] is 0.194 µM; in data set [2], above 120 µM. For the same compound, in the data set on MT4, the CC50 was at least 120 µM.

As for `Cc1ccc(Cn2cc(CNC(=O)c3cnc(Nc4ccc(C#N)cc4)cc3Oc3c(C)cc(C)cc3C)nn2)cc1`, the selectivity ratio is 990 in data set [3] and below 1 in data set [4]. For the same compound, the figures for the EC50 in data set [1] and in data set [2] were 0.167 µM and above 165 µM, respectively. Besides, in the data set with MT4, the half-maximal cytotoxic concentration (CC50) is 165 µM.

`Cc1cc(C)c(Oc2cc(Nc3ccc(C#N)cc3)ncc2C(=O)NCc2cn(Cc3ccc(F)cc3)nn2)c(C)c1`: the EC50 in data set [1] was 0.074 µM; in data set [2], above 153 µM. Moreover, in the data set with MT4, the CC50 is at least 153 µM.

Turning to `Cc1cc(C)c(Oc2cc(Nc3ccc(C#N)cc3)ncc2C(=O)NCc2cn(Cc3ccccc3F)nn2)c(C)c1`, the EC50 in data set [1] was 0.095 µM; in data set [2], above 222 µM. Besides, the CC50 with MT4 was above 222 µM.

As to `Cc1cc(C)c(Oc2cc(Nc3ccc(C#N)cc3)ncc2C(=O)NCc2cn(Cc3cccc(Cl)c3)nn2)c(C)c1`, the selectivity ratio in data set [3] was 1800; in data set [4], below 1. In addition, the EC50 in data set [1] is 0.104 µM; in data set [2], above 187 µM. Besides, in the data set on MT4, the CC50 was 187 µM.

In the case of `Cc1cc(C)c(Oc2cc(Nc3ccc(C#N)cc3)ncc2C(=O)NCc2cn(Cc3cccc(C#N)c3)nn2)c(C)c1`, the figures for the EC50 in data set [1] and in data set [2] were 0.025 µM and above 130 µM, respectively. The CC50 with MT4 is at least 130 µM.

In the case of `Cc1cc(C)c(Oc2cc(Nc3ccc(C#N)cc3)ncc2C(=O)NCc2cn(Cc3ccc([N+](=O)[O-])cc3)nn2)c(C)c1`, the concentration for a half-maximal effect (EC50) in data set [1] is 0.04 µM; in data set [2], above 140 µM. Further, in the data set with MT4, the 50% cytotoxic concentration (CC50) is at least 140 µM.

In the case of `Cc1cc(C)c(Oc2cc(Nc3ccc(C#N)cc3)ncc2C(=O)NCc2cn(Cc3ccccc3Cl)nn2)c(C)c1`, the EC50 was 0.104 µM in data set [1] and above 188 µM in data set [2]. Moreover, in the data set on MT4, the CC50 was at least 188 µM.

Turning to `COC(=O)Cn1cc(CNC(=O)c2cnc(Nc3ccc(C#N)cc3)cc2Oc2c(C)cc(C)cc2C)nn1`, the selectivity ratio was 8 in data set [3] and below 1 in data set [4]. The EC50 in data set [1] was 1.77 µM; in data set [2], above 13.8 µM. In the data set on MT4, the CC50 worked out at 13.8 µM.

Source of the values: ChEMBL document CHEMBL4152200, “Targeting the entrance channel of NNIBP: Discovery of diarylnicotinamide 1,4-disubstituted 1,2,3-triazoles as novel HIV-1 NNRTIs with high potency against wild-type and E138K mutant virus” (Eur J Med Chem, 2018).
